Inconclusive results are not listed.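 How the source made its calls, unless noted: active means cell viability at or below a set limit in both duplicate runs, the limit being the all-compound median minus 4 SD (cut at about 23% in these data, passing the limit was not always enough); inconclusive means no clear call, values can overlap the other calls; inactive means the rest.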
Columns and labels:
[1] = S. cerevisiae growth inhibition in permissive medium (OD615), pilot counter-assay for S. cerevisiae lifespan shortening project, permissive growth control (AID 705;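 active means growth inhibition above 25% in both replicates, a cutoff set 3 SD above the mean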); conditions: OD615, 24 h, at 10 µM, hits give high values
Method in brief: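 System: Engineered DeaD yeast | Buffer or medium: SC raffinose/galactose permissive medium | Incubation: Cells pre-grown 4 h, then 24 h compound exposure, 30 °C humidified | Measured by: Absorbance (optical density) at 615 nm | Read-out: Reduction in yeast growth (OD615)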

[2] = S. cerevisiae growth inhibition in restrictive medium, OD615, pilot screen, restrictive growth control, yeast lifespan reduction project (AID 706;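 active means growth inhibition above a set limit, 3 SD over mean compound inhibition, in both replicates, cut at about 43% in these data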;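 further: modified DeaD lifespan yeast strain shifted to restrictive glucose medium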); conditions: OD615, 48 h, at 10 µM, hits give high values
Method in brief: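 Material: modified S. cerevisiae; Medium: glucose-based CSMM-D restrictive medium; Compound dosing: one concentration, 10 µM final, 0.25% DMSO; Incubation: 48 h compound exposure at 30 °C; Measured by: OD615.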

[3] = doxorubicin toxicity protection in MRP-1 cells – H69AR cells, CellTiter-Glo, duplicate, MRP-1 activator project, pilot screen (AID 807;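 active means viability increase at or above a cutoff of the median across tested compounds plus 3 SD, cut at about 8.5% in these data, passing the limit was not always enough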;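 further: compound pretreatment 18-22 h then 72 h combined with doxorubicin; 0% = doxorubicin alone and 100% = vehicle without doxorubicin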); conditions: H69AR viability with doxorubicin, CellTiter-Glo luminescence; at 10 µM; hits give high values
[4] = viability of HCT116 without oncogenic beta-catenin – human colon tumor cells, pilot screen (AID 823); conditions: HCT116 beta-catenin knockout viability, CellTiter-Glo, 60 h; at 10 µM; hits give low values;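 further: 0% = wells killed by 20 µM Hyamine and 100% = untreated DMSO cell wells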
[5] = viability of PTEN-null HCT116 cells – cell-based, HCT116 clonal line, CellTiter-Glo, pilot screen (AID 824;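 active means viability at or below 27.92% in each of two runs, the all-compound median minus 4 SD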;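 further: 0% = 20 µM Hyamine control and 100% = vehicle cell control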); conditions: HCT116 PTEN-deleted viability, 60 h, at 10 µM, hits give low values
[6] = RAM pathway blockade in budding yeast – dse1pr::URA3 reporter, 5-FOA selection, pilot screen (AID 869;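 active means inhibition over a set limit, the all-compound mean plus 3 SD, in both replicate runs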;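 further: 0% = DMSO wells with no growth and 100% = 10 µM 1-NA-PP1 with full growth; RAM network block rescues cells from 5-FOA so hits raise OD615 growth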); conditions: S. cerevisiae dse1pr::URA3 5-FOA growth, OD615, 2 d; at 10 µM; hits give high values; strain carries analog-sensitive mutant Cbk1 kinase
[7] = RAM signaling pathway blockade in yeast – S. cerevisiae, Pdr1DBD-CYC8 efflux-inhibited sensitized strain, primary screen (AID 1298;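 active means RAM network inhibition above 8.4% in each of two replicates, 3 SD over the compound average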;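 further: 0% = DMSO untreated cells without growth and 100% = 10 µM 1-NA-PP1 full growth; higher means more yeast growth rescued from 5-FOA killing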); conditions: S. cerevisiae cbk1-as DSE1-URA3 strain, 5-FOA growth OD615, 2 d; at 50 µM; hits give high values

CCCCCSc1nc2c(c(=O)[nH]c(=O)n2C)n1C
inactive: growth inhibition [1] -12.6% | growth inhibition [2] -5.52% | viability increase [3] -2.27% | viability [4] 90.3% | viability [5] 79.6% | inhibition [6] 2.1% | RAM network inhibition [7] 0.68%

COC(=O)C1=C(C)N=c2s/c(=C3\C(=O)Nc4ccccc43)c(=O)n2C1c1ccccc1 (stereo unspecified)
inactive: growth inhibition [1] -2% | growth inhibition [2] -1.65% | viability increase [3] -4.83% | viability [4] 92.3% | viability [5] 91.6% | inhibition [6] 1.77% | RAM network inhibition [7] 3.17%

CCN(CC)CCCNC(=O)C1c2ccccc2C(=O)N(C)C1c1ccc(OC)cc1 (stereo unspecified)
inactive: growth inhibition [1] -23% | growth inhibition [2] -20.7% | viability increase [3] 0.37% | viability [4] 96.5% | viability [5] 97.3% | inhibition [6] 3.1% | RAM network inhibition [7] 2.54%

C=CC(C)Sc1nc2c(c(=O)n(C)c(=O)n2C)n1Cc1ccccc1Cl (stereo unspecified)
inactive: growth inhibition [1] -3.12% | growth inhibition [2] -2.02% | viability increase [3] -3.37% | viability [4] 100% | viability [5] 99.3% | inhibition [6] 0.785% | RAM network inhibition [7] 5.22%

FC(F)C(F)(F)C1=CC(c2ccccc2)=NCCN1
inactive: growth inhibition [1] -9.88% | growth inhibition [2] -17.6% | viability increase [3] -1.16% | viability [4] 96.7% | viability [5] 85.5% | inhibition [6] 1.59% | RAM network inhibition [7] 2.09%

COc1ccc(CC(NC(=O)c2ccccc2)C(=O)NCC(=O)O)cc1 (stereo unspecified)
inactive: growth inhibition [1] -3.04% | growth inhibition [2] -2.91% | viability increase [3] -0.14% | viability [4] 95.2% | viability [5] 101% | inhibition [6] 1.44% | RAM network inhibition [7] -0.37%

O=S(=O)(Nc1ccc(O)cc1)c1cccc2cccnc12
inactive: growth inhibition [1] -1.12% | growth inhibition [2] -4.81% | viability increase [3] -1.95% | viability [4] 93.9% | viability [5] 87% | inhibition [6] 2.25% | RAM network inhibition [7] 0.83%

O=C(O)c1ccc(NC(=O)C2C3CCC(C3)C2C(=O)O)cc1 (stereo unspecified)
inactive: growth inhibition [1] 7% | growth inhibition [2] -0.915% | viability increase [3] -0.12% | viability [4] 101% | viability [5] 98.8% | inhibition [6] 0.345% | RAM network inhibition [7] 0.46%

O=C(Cn1cc2c(n1)CCCC2)N1CCCc2ccccc21
inactive: growth inhibition [1] 1.09% | growth inhibition [2] 4.04% | viability increase [3] -1.6% | viability [4] 98.6% | viability [5] 100% | inhibition [6] 0.85% | RAM network inhibition [7] 1.48%

COc1ccc(S(=O)(=O)Cc2ccc(C(=O)NCc3cccs3)o2)cc1
inactive: growth inhibition [1] -2.92% | growth inhibition [2] -21.2% | viability increase [3] -4.71% | viability [4] 94.7% | viability [5] 87.1% | inhibition [6] 1.21% | RAM network inhibition [7] 3.04%

Cn1c(SCC(=O)N2CCCCC2)nc2c([nH]c3ccccc32)c1=O
inactive: growth inhibition [1] -3.83% | growth inhibition [2] -3.68% | viability increase [3] -6.06% | viability [4] 61.4% | viability [5] 44% | inhibition [6] 2.85% | RAM network inhibition [7] 4.75%

CCSCCOC(=O)C1=C(C)NC(=O)NC1c1ccccc1 (stereo unspecified)
inactive: growth inhibition [1] -4.77% | growth inhibition [2] -1.22% | viability increase [3] 0.68% | viability [4] 105% | viability [5] 98.1% | inhibition [6] 1.47% | RAM network inhibition [7] 0.3%

Cn1cccc1Cc1nnc(SCC(=O)Nc2ccc3c(c2)OCO3)n1-c1ccc(F)cc1
inactive: growth inhibition [1] 8.39% | growth inhibition [2] 14.1% | viability increase [3] -1.95% | viability [4] 90.4% | viability [5] 91.3% | inhibition [6] 1.56% | RAM network inhibition [7] 8.29%

COC(=O)CSc1nc2ccccc2nc1SCC(=O)OC
inactive: growth inhibition [1] -11.7% | growth inhibition [2] -9.89% | viability increase [3] -2% | viability [4] 93.4% | viability [5] 92% | inhibition [6] 2.12% | RAM network inhibition [7] 7.83%

COc1cc(OC)c(C2Oc3nc(SC)nnc3-c3ccccc3N2C(C)=O)cc1OC (stereo unspecified)
inactive: growth inhibition [1] 4.06% | growth inhibition [2] -0.66% | viability increase [3] -4.95% | viability [4] 108% | viability [5] 108% | inhibition [6] 3.23% | RAM network inhibition [7] 1.75%

O=C(NCC1CCCO1)NC1(C(F)(F)F)Oc2ccccc2O1 (stereo unspecified)
inactive: growth inhibition [1] -24.1% | growth inhibition [2] -16% | viability increase [3] -7.32% | viability [4] 60.8% | viability [5] 67.1% | inhibition [6] 1.9% | RAM network inhibition [7] 2.09%

COc1ccccc1CC1(C)NC(=O)N(CC(=O)N2CC(C)OC(C)C2)C1=O (stereo unspecified)
inactive: growth inhibition [1] -25.5% | growth inhibition [2] -15% | viability increase [3] -0.71% | viability [4] 95.5% | viability [5] 97.9% | inhibition [6] 1.68% | RAM network inhibition [7] 1.34%

O=C(NCCn1ccc2ccccc21)c1ccc(S(=O)(=O)N2CCCCC2)cc1
inactive: growth inhibition [1] -12.5% | growth inhibition [2] -22.4% | viability increase [3] -5.02% | viability [4] 79.6% | viability [5] 71.1% | inhibition [6] 0.45% | RAM network inhibition [7] 4.77%

CC(C)c1cc(N2CCN(C(=O)c3ccco3)CC2)n2c(nc3ccccc32)c1C#N
inactive: growth inhibition [1] -3.91% | growth inhibition [2] 0.12% | viability increase [3] -5.67% | viability [4] 94.1% | viability [5] 91.6% | inhibition [6] 2.04% | RAM network inhibition [7] 3.57%

Cn1cccc1Cc1nnc(SCC(=O)NCc2ccccc2Cl)n1-c1ccc(F)cc1
inactive: growth inhibition [1] -7.31% | growth inhibition [2] 9.87% | viability increase [3] -5% | viability [4] 87% | viability [5] 86.5% | inhibition [6] 1.92% | RAM network inhibition [7] 8.74%

CCN(CCCNC(=O)Cn1cc2c(n1)CCCC2)c1cccc(C)c1
inactive: growth inhibition [1] -4.97% | growth inhibition [2] 3.35% | viability increase [3] -3.77% | viability [4] 86% | viability [5] 81.5% | inhibition [6] 0.48% | RAM network inhibition [7] 4.45%

Cc1ccc(Cn2c3ccccc3c3cn[nH]c(=O)c32)cc1
inactive: growth inhibition [1] -15.7% | growth inhibition [2] -24.6% | viability increase [3] -3.48% | viability [4] 101% | viability [5] 91.1% | inhibition [6] 2.17% | RAM network inhibition [7] 3.88%

O=C(NC1CCCCCCC1)c1ccc(CNc2c(N3CCOCC3)c(=O)c2=O)cc1
inactive: growth inhibition [1] 1.56% | growth inhibition [2] 8.42% | viability increase [3] 0.25% | viability [4] 100% | viability [5] 95.6% | inhibition [6] 0.71% | RAM network inhibition [7] 0.92%
